System: HEK-293T
Assay: Multiplex assay against HEK293T;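 as to Population Tubulin-Different-Phenotype (%): share of the cells with healthy nuclei that show this phenotype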
Format: toxicity, cell-based
Conditions: human
Method in brief: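 Per cents of healthy-nucleus cells form the tubulin, mitochondrial-mass and membrane-permeability phenotype values. Live cells were stained at seeding with Hoechst33342, BioTracker Green Microtubule Cytoskeleton Dye, MitoTracker Red and Annexin V Alexa Fluor 680. After compound addition they were imaged on a CQ1 microscope at 37°C and 5% CO2, and CellPathfinder machine-learning gating split them into Hoechst high-intensity objects or normal cells, normal cells into healthy, pyknosed or fragmented nuclei, and pyknosed cells into mitotic or apoptotic.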

[1] = 12 h, 1 µM, compound concentration 1 uM, replicate 1
[2] = 12 h, 1 µM, compound concentration 1 uM, replicate 2
[3] = 12 h, 10 µM, compound concentration 10 uM, replicate 1
[4] = 12 h, 10 µM, compound concentration 10 uM, replicate 2
[5] = 24 h, 1 µM, compound concentration 1 uM, replicate 1
[6] = 24 h, 1 µM, compound concentration 1 uM, replicate 2
[7] = 24 h, 10 µM, compound concentration 10 uM, replicate 1
[8] = 24 h, 10 µM, compound concentration 10 uM, replicate 2
[9] = 48 h, 1 µM, compound concentration 1 uM, replicate 1
[10] = 48 h, 1 µM, compound concentration 1 uM, replicate 2
[11] = 48 h, 10 µM, compound concentration 10 uM, replicate 1
[12] = 48 h, 10 µM, compound concentration 10 uM, replicate 2

In the case of Cc1cc(C)cc(-c2cnc3cc(Cl)c(-c4cccc(O)c4)cc3c2OCCCN)c1, the “Population Apoptotic (%)” value [1] is reported as 53%, the “Population Fragmented Nuclei (%)” value [1] is reported as 11% and the “Population Healthy Nuclei (%)” value [1] is reported as 40%. For the same molecule, the “Population Hoechst High Intensity Objects (%)” value [1] was 10%, the “Population Membrane Permeable-Phenotype (%)” value [1] was 3% and the “Population Mitochondria Different-Phenotype (%)” value [1] was 95%. For the same molecule, the “Population Mitotic Cells (%)” value [1] was 46%, the “Population Normal (%)” value [1] was 89% and the “Population Pyknosed Nuclei (%)” value [1] was 47%. The “Population Tubulin-Different-Phenotype (%)” value [1] was 92%, the “Total Cell Count” value [1] was 349 and the “Population Apoptotic (%)” value [2] was 31%. For the same molecule, the “Population Fragmented Nuclei (%)” value [2] was 5%, the “Population Healthy Nuclei (%)” value [2] was 43% and the “Population Hoechst High Intensity Objects (%)” value [2] was 3%. The “Population Membrane Permeable-Phenotype (%)” value [2] was 6%, the “Population Mitochondria Different-Phenotype (%)” value [2] was 66% and the “Population Mitotic Cells (%)” value [2] was 68%. For the same molecule, the “Population Normal (%)” value [2] was 96%, the “Population Pyknosed Nuclei (%)” value [2] was 50% and the “Population Tubulin-Different-Phenotype (%)” value [2] was 63%. The “Total Cell Count” value [2] was 251, the “Population Apoptotic (%)” value [3] was 70% and the “Population Fragmented Nuclei (%)” value [3] was 23%. For the same molecule, the “Population Healthy Nuclei (%)” value [3] was 1%, the “Population Hoechst High Intensity Objects (%)” value [3] was 13% and the “Population Membrane Permeable-Phenotype (%)” value [3] was 33%. The “Population Mitochondria Different-Phenotype (%)” value [3] was 33%, the “Population Mitotic Cells (%)” value [3] was 29% and the “Population Normal (%)” value [3] was 86%. For the same molecule, the “Population Pyknosed Nuclei (%)” value [3] was 74%, the “Population Tubulin-Different-Phenotype (%)” value [3] was 66% and the “Total Cell Count” value [3] was 226. For the same molecule, the “Population Apoptotic (%)” value [4] was 90%, the “Population Fragmented Nuclei (%)” value [4] was 5% and the “Population Healthy Nuclei (%)” value [4] was 18%. The “Population Hoechst High Intensity Objects (%)” value [4] was 3%, the “Population Membrane Permeable-Phenotype (%)” value [4] was 0% and the “Population Mitochondria Different-Phenotype (%)” value [4] was 91%. For the same molecule, the “Population Mitotic Cells (%)” value [4] was 9%, the “Population Normal (%)” value [4] was 96% and the “Population Pyknosed Nuclei (%)” value [4] was 76%. The “Population Tubulin-Different-Phenotype (%)” value [4] was 97%, the “Total Cell Count” value [4] was 192 and the “Population Apoptotic (%)” value [5] was 53%. For the same molecule, the “Population Fragmented Nuclei (%)” value [5] was 15%, the “Population Healthy Nuclei (%)” value [5] was 26% and the “Population Hoechst High Intensity Objects (%)” value [5] was 12%. For the same molecule, the “Population Membrane Permeable-Phenotype (%)” value [5] was 1%, the “Population Mitochondria Different-Phenotype (%)” value [5] was 98% and the “Population Mitotic Cells (%)” value [5] was 46%. For the same molecule, the “Population Normal (%)” value [5] was 87%, the “Population Pyknosed Nuclei (%)” value [5] was 57% and the “Population Tubulin-Different-Phenotype (%)” value [5] was 90%. For the same molecule, the “Total Cell Count” value [5] was 358, the “Population Apoptotic (%)” value [6] was 39% and the “Population Fragmented Nuclei (%)” value [6] was 6%. For the same molecule, the “Population Healthy Nuclei (%)” value [6] was 56%, the “Population Hoechst High Intensity Objects (%)” value [6] was 2% and the “Population Mitochondria Different-Phenotype (%)” value [6] was 81%. For the same molecule, the “Population Mitotic Cells (%)” value [6] was 60%, the “Population Normal (%)” value [6] was 97% and the “Population Pyknosed Nuclei (%)” value [6] was 36%. For the same molecule, the “Population Tubulin-Different-Phenotype (%)” value [6] was 79%, the “Total Cell Count” value [6] was 296 and the “Population Apoptotic (%)” value [7] was 77%. For the same molecule, the “Population Fragmented Nuclei (%)” value [7] was 22%, the “Population Healthy Nuclei (%)” value [7] was 1% and the “Population Hoechst High Intensity Objects (%)” value [7] was 12%. For the same molecule, the “Population Membrane Permeable-Phenotype (%)” value [7] was 0%, the “Population Mitochondria Different-Phenotype (%)” value [7] was 66% and the “Population Mitotic Cells (%)” value [7] was 22%. The “Population Normal (%)” value [7] was 87%, the “Population Pyknosed Nuclei (%)” value [7] was 76% and the “Population Tubulin-Different-Phenotype (%)” value [7] was 66%. For the same molecule, the “Total Cell Count” value [7] was 232, the “Population Apoptotic (%)” value [8] was 94% and the “Population Fragmented Nuclei (%)” value [8] was 6%. The “Population Healthy Nuclei (%)” value [8] was 9%, the “Population Hoechst High Intensity Objects (%)” value [8] was 8% and the “Population Membrane Permeable-Phenotype (%)” value [8] was 6%. For the same molecule, the “Population Mitochondria Different-Phenotype (%)” value [8] was 75%, the “Population Mitotic Cells (%)” value [8] was 5% and the “Population Normal (%)” value [8] was 91%. The “Population Pyknosed Nuclei (%)” value [8] was 83%, the “Population Tubulin-Different-Phenotype (%)” value [8] was 75% and the “Total Cell Count” value [8] was 183. For the same molecule, the “Population Apoptotic (%)” value [9] was 51%, the “Population Fragmented Nuclei (%)” value [9] was 17% and the “Population Healthy Nuclei (%)” value [9] was 13%. For the same molecule, the “Population Hoechst High Intensity Objects (%)” value [9] was 18%, the “Population Membrane Permeable-Phenotype (%)” value [9] was 0% and the “Population Mitochondria Different-Phenotype (%)” value [9] was 87%. The “Population Mitotic Cells (%)” value [9] was 48%, the “Population Normal (%)” value [9] was 81% and the “Population Pyknosed Nuclei (%)” value [9] was 68%. For the same molecule, the “Population Tubulin-Different-Phenotype (%)” value [9] was 75%, the “Total Cell Count” value [9] was 352 and the “Population Apoptotic (%)” value [10] was 33%. For the same molecule, the “Population Fragmented Nuclei (%)” value [10] was 5%, the “Population Healthy Nuclei (%)” value [10] was 75% and the “Population Hoechst High Intensity Objects (%)” value [10] was 6%. The “Population Membrane Permeable-Phenotype (%)” value [10] was 3%, the “Population Mitochondria Different-Phenotype (%)” value [10] was 55% and the “Population Mitotic Cells (%)” value [10] was 66%. The “Population Normal (%)” value [10] was 93%, the “Population Pyknosed Nuclei (%)” value [10] was 19% and the “Population Tubulin-Different-Phenotype (%)” value [10] was 69%. The “Total Cell Count” value [10] was 406, the “Population Apoptotic (%)” value [11] was 80% and the “Population Fragmented Nuclei (%)” value [11] was 27%. The “Population Healthy Nuclei (%)” value [11] was 1%, the “Population Hoechst High Intensity Objects (%)” value [11] was 16% and the “Population Membrane Permeable-Phenotype (%)” value [11] was 0%. The “Population Mitochondria Different-Phenotype (%)” value [11] was 50%, the “Population Mitotic Cells (%)” value [11] was 19% and the “Population Normal (%)” value [11] was 83%. The “Population Pyknosed Nuclei (%)” value [11] was 71%, the “Population Tubulin-Different-Phenotype (%)” value [11] was 50% and the “Total Cell Count” value [11] was 238. The “Population Apoptotic (%)” value [12] was 96%, the “Population Fragmented Nuclei (%)” value [12] was 15% and the “Population Healthy Nuclei (%)” value [12] was 14%. The “Population Hoechst High Intensity Objects (%)” value [12] was 7%, the “Population Membrane Permeable-Phenotype (%)” value [12] was 12% and the “Population Mitochondria Different-Phenotype (%)” value [12] was 79%. For the same molecule, the “Population Mitotic Cells (%)” value [12] was 3%, the “Population Normal (%)” value [12] was 92% and the “Population Pyknosed Nuclei (%)” value [12] was 70%. The “Population Tubulin-Different-Phenotype (%)” value [12] was 83% and the “Total Cell Count” value [12] was 179.

Source: ChEMBL document CHEMBL4689842, “EUbOPEN Chemogenomics Library wave 1” (2021)
